Our source for the inhibition, Activity and viability values is ChEMBL document CHEMBL1773042, “Antiproliferative triterpenes from the leaves and twigs of Juglans sinensis on HSC-T6 cells” (2011).

A short description of assay [1]: Antiproliferative activity against rat HSC-T6 cells at 100 uM after 48 hrs by MTT assay. The assay is classed as functional. Particulars: HSC-T6, 48 h. A digest of the protocol:
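HSC-T6 (immortalized rat hepatic stellate line) kept in DMEM with 10% heat-inactivated FBS, penicillin/streptomycin, 37 °C, 5% CO2. Seeded at 5 × 10^4 cells/mL, grown 24 h, then exposed 48 h to vehicle or compound (10–100 μM, DMSO final 0.1%). MTT 2 mg/mL for 2 h, absorbance at 540 nm. Proliferation given as 100 × treated/vehicle absorbance. Mean of three independent experiments.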

Assay [2] deals with HSC-T6. The assay is described as follows: Induction of apoptosis in rat HSC-T6 cells assessed as change in cell morphology after 48 hrs by phase contrast microscopy. The assay is classed as functional, cell-based.
Assay [3] is described as follows: Cell cycle arrest in rat HSC-T6 cells assessed as inhibition of DNA synthesis at sub-G1 phase at 25 uM after 24 hrs. The assay is classed as functional, cell-based. More on the design: scale not given: the % may be the effect or the level left. Put shortly: (§1)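 Cells seeded at 5 × 10^5 cells/mL for 24 h, then treated at 25 μM for 24 or 48 h; controls received vehicle. Cells were harvested, washed twice in PBS pH 7.4 and fixed overnight in ice-cold 70% ethanol at 4 °C. Stained with PI/RNase buffer for 30 min at room temperature, then flow cytometry for phase distribution. Mean ± SD, three independent experiments in triplicate wells.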

Assay [4] is described as follows: Cell cycle arrest in rat HSC-T6 cells assessed as inhibition of DNA synthesis at G0/G1 phase at 25 uM after 24 hrs. The assay is classed as functional, cell-based. On the set-up: scale not given: the % may be the effect or the level left. A digest of the protocol: as §1
The nature of assay [5]: Cell cycle arrest in rat HSC-T6 cells assessed as inhibition of DNA synthesis at sub-G1 phase at 25 uM after 48 hrs. The assay is classed as functional, cell-based. More on the design: scale not given: the % may be the effect or the level left. A digest of the protocol:
as §1

Assay [6] can be described thus: Cell cycle arrest in rat HSC-T6 cells assessed as inhibition of DNA synthesis at G2/M phase at 25 uM after 24 hrs. The assay is classed as functional, cell-based. On the set-up: scale not given: the % may be the effect or the level left. Put shortly:
as §1

Assay [7] relates to HSC-T6. In words: Induction of apoptosis in rat HSC-T6 cells assessed as change in cell morphology at 10 to 50 uM by phase contrast microscopy. The assay is classed as functional, cell-based. Particulars: TDE = time-dependent effect.
Assay [8] concerns HSC-T6. The assay is described as follows: Induction of apoptosis in rat HSC-T6 cells assessed as change in cell morphology after 24 hrs by phase contrast microscopy. The format is functional, cell-based.
Assay [9] can be described thus: Cell cycle arrest in rat HSC-T6 cells assessed as inhibition of DNA synthesis at G0/G1 phase at 25 uM after 48 hrs. More on the design: scale not given: the % may be the effect or the level left. The assay is classed as functional, cell-based. Put shortly: as §1
A short description of assay [10]: Cell cycle arrest in rat HSC-T6 cells assessed as inhibition of DNA synthesis at S phase at 25 uM after 24 hrs. On the set-up: scale not given: the % may be the effect or the level left. The format is functional, cell-based. A digest of the protocol:
as §1

Assay [11] in a line: Cell cycle arrest in rat HSC-T6 cells assessed as inhibition of DNA synthesis at S phase at 25 uM after 48 hrs. The format is functional, cell-based. More on the design: scale not given: the % may be the effect or the level left. A digest of the protocol: as §1
Assay [12] can be described thus: Cell cycle arrest in rat HSC-T6 cells assessed as inhibition of DNA synthesis at G2/M phase at 25 uM after 48 hrs. The format is functional, cell-based. More on the design: scale not given: the % may be the effect or the level left. Put shortly: as §1
The nature of assay [13]: Antiproliferative activity against rat HSC-T6 cells at 50 uM after 48 hrs by MTT assay. The assay is classed as functional. As to conditions: HSC-T6, 48 h.
Assay [14] is described as follows: Antiproliferative activity against rat HSC-T6 cells at 10 uM after 48 hrs by MTT assay. The assay is classed as functional. Particulars: HSC-T6, 48 h.
Assay [15] can be described thus: Induction of apoptosis in rat HSC-T6 cells assessed as early apoptotic cells at 25 uM after 48 hrs using Annexin V-FITC staining by flow cytometry. The format is functional. A digest of the protocol:
(§2)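 After 24 h seeding at 5 × 10^5 cells/mL, HSC-T6 cells were treated at 10 or 25 μM for 24 or 48 h, then collected and washed twice with PBS. Annexin-V/PI double staining with flow cytometry separated Annexin-V+/PI− (early apoptotic), Annexin-V+/PI+ (late apoptotic) and Annexin-V−/PI+ (dead) cells, expressed as percentages. Data representative of three independent experiments.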

Assay [16] is described as follows: Induction of apoptosis in rat HSC-T6 cells assessed as late apoptotic cells at 10 uM after 24 hrs using Annexin V-FITC staining by flow cytometry. The format is functional. Put shortly: as §2
Assay [17] is described as follows: Induction of apoptosis in rat HSC-T6 cells assessed as dead cells at 25 uM after 24 hrs using Annexin V-FITC staining by flow cytometry. The assay is classed as functional. A digest of the protocol: (§3)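 HSC-T6 cells seeded at 5 × 10^5 cells/mL in 12-well plates for 24 h, then exposed to compound at 10 or 25 μM for 24 or 48 h. Harvested, washed twice in PBS pH 7.4, stained with Annexin-V/PI and analysed by flow cytometry. Dead cells scored as Annexin-V−/PI+, given as percentage. Representative of three independent experiments.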

Assay [18] is described as follows: Induction of apoptosis in rat HSC-T6 cells assessed as early apoptotic cells at 10 uM after 24 hrs using Annexin V-FITC staining by flow cytometry. The assay is classed as functional. Put shortly:
as §2

Assay [19] is described as follows: Induction of apoptosis in rat HSC-T6 cells assessed as late apoptotic cells at 25 uM after 24 hrs using Annexin V-FITC staining by flow cytometry. The format is functional. A digest of the protocol:
as §2

Assay [20] in a line: Induction of apoptosis in rat HSC-T6 cells assessed as dead cells at 25 uM after 48 hrs using Annexin V-FITC staining by flow cytometry. The format is functional. A digest of the protocol: as §3
The nature of assay [21]: Induction of apoptosis in rat HSC-T6 cells assessed as dead cells at 10 uM after 48 hrs using Annexin V-FITC staining by flow cytometry. The format is functional. Put shortly: as §3
Assay [22] in a line: Induction of apoptosis in rat HSC-T6 cells assessed as late apoptotic cells at 25 uM after 48 hrs using Annexin V-FITC staining by flow cytometry. The format is functional. A digest of the protocol:
as §2

Assay [23] in a line: Induction of apoptosis in rat HSC-T6 cells assessed as early apoptotic cells at 10 uM after 48 hrs using Annexin V-FITC staining by flow cytometry. The format is functional. Put shortly:
as §2

Assay [24] can be described thus: Induction of apoptosis in rat HSC-T6 cells assessed as viable cells at 25 uM after 24 hrs using Annexin V-FITC staining by flow cytometry. The format is functional. Particulars: HSC-T6, 24 h, read-out: Activity. Put shortly:
as §2

Assay [25] in a line: Induction of apoptosis in rat HSC-T6 cells assessed as viable cells at 25 uM after 48 hrs using Annexin V-FITC staining by flow cytometry. The assay is classed as functional. As to conditions: HSC-T6, 48 h, read-out: Activity. Put shortly:
as §2

The nature of assay [26]: Induction of apoptosis in rat HSC-T6 cells assessed as viable cells at 10 uM after 24 hrs using Annexin V-FITC staining by flow cytometry. The assay is classed as functional. Particulars: HSC-T6, 24 h, read-out: Activity. Put shortly: as §2
Assay [27] can be described thus: Induction of apoptosis in rat HSC-T6 cells assessed as early apoptotic cells at 25 uM after 24 hrs using Annexin V-FITC staining by flow cytometry. The format is functional. A digest of the protocol: as §2
The nature of assay [28]: Induction of apoptosis in rat HSC-T6 cells assessed as late apoptotic cells at 10 uM after 48 hrs using Annexin V-FITC staining by flow cytometry. The format is functional. A digest of the protocol: as §2
Assay [29] is described as follows: Induction of apoptosis in rat HSC-T6 cells assessed as dead cells at 10 uM after 24 hrs using Annexin V-FITC staining by flow cytometry. The assay is classed as functional. Put shortly:
as §3

Assay [30] in a line: Induction of apoptosis in rat HSC-T6 cells assessed as viable cells at 10 uM after 48 hrs using Annexin V-FITC staining by flow cytometry. The format is functional. Particulars: HSC-T6, 48 h, read-out: Activity. Put shortly:
as §2

Take `C[C@H]1[C@H](C)CC[C@]2(C(=O)O)CC[C@]3(C)C(=CC[C@@H]4[C@@]5(C)CC[C@H](O)[C@@](C)(CO)[C@@H]5CC[C@]43C)[C@H]12`: the inhibition at 100 µM in [1] was determined as 50%.
For the compound `C=C(C)[C@@H]1CC[C@]2(C)CC[C@]3(C)[C@H](CC[C@@H]4[C@@]5(C)C[C@@H](O)[C@H](O)C(C)(C)[C@@H]5CC[C@]43C)[C@@H]12`, the Activity result in [2] is “Dose-dependent effect”; in [3] it was 1.9%; in assay [4], 55.9%; in assay [5], 5.4%; in [6], 19.3%; in assay [7], “tde”. Also, the Activity result is “Dose-dependent effect” in assay [8]; 47.2% in assay [9]; 13.7% in assay [10]; 11% in [11]; 18% in assay [12]. Further, the inhibition at 100 µM in [1] amounted to 11%.
On to `O=C(O[C@@H]1Cc2c(O)cc(O)cc2O[C@@H]1c1cc(O)c(O)c(O)c1)c1cc(O)c(O)c(O)c1` [EPIGALOCATECHIN GALLATE], for which the inhibition at 100 µM in assay [1] came to 33.4%. Besides, the Activity in [3] was 1.9%; in assay [4], 51.9%; in [5], 4.5%; in assay [6], 20.1%; in assay [9], 42.3%; in [10], 12.1%. The Activity was found to be 8.3% in assay [11] and 19.6% in [12]. The compound also returned an inhibition at 50 µM in assay [13] of 41.7%. Besides, in [14], the inhibition at 10 µM came out at 83.8%.
As to `C[C@H]1[C@H](C)CC[C@]2(C(=O)O)CC[C@]3(C)C(=CC[C@@H]4[C@@]5(C)CCC(=O)[C@@](C)(CO)[C@@H]5CC[C@]43C)[C@H]12`, the inhibition at 100 µM in assay [1] came to 77.9%.
On to `CC1(C)C=C2[C@H]3CC[C@@H]4[C@@]5(C)C(=O)C[C@H](O)C(C)(C)[C@@H]5CC[C@@]4(C)[C@]3(C)CC[C@@]2(C)CC1`, for which the Activity result is “Dose-dependent effect” in assay [2]; 1.9% in assay [3]; 53.2% in assay [4]; 5% in assay [5]; 17.8% in assay [6]; “tde” in [7]. For the same compound, the Activity result in assay [8] is “Dose-dependent effect”; in assay [9] it was 43.6%; in assay [10] it was 14%; in assay [11] it was 10.6%; in assay [12], 18.8%. In assay [1], this compound registered an inhibition at 100 µM of 14.2%.
Turning to `C[C@H]1[C@H](C)CC[C@]2(C(=O)O)CC[C@]3(C)C(=CC[C@@H]4[C@@]5(C)C[C@@H](O)[C@H](O)C(C)(C)[C@@H]5CC[C@]43C)[C@H]12` [COROSOLIC ACID], the Activity in [15] is 4.41%; in assay [2], “Dose-dependent effect”; in assay [3], 12.4%; in assay [4], 44.6%; in [16], 7.12%; in [17] it was 8.77%. The Activity is 57.7% in [5]; 6.23% in assay [18]; 20.6% in assay [6]; 15.24% in assay [19]; “tde” in assay [7]; 31.85% in [20]. Further, the Activity in [21] is 5.44%; in [22], 9.23%; in assay [8] it was “Dose-dependent effect”; in assay [23], 10.14%; in [9], 14.7%; in [10], 10.6%. The Activity in [27] worked out at 10.45%; in [28], 17.8%; in [11] it was 4.3%; in assay [12] it was 6%; in [29] it was 3.16%. For the same compound, 100 µM produced 15.6% inhibition in assay [1]. Further, the figures for the viability at 25 µM in assay [24] and in [25] were 65.5% and 54.5%, respectively. The viability at 10 µM was 83.5% in assay [26] and 66.6% in assay [30].
In turn, `C[C@H]1[C@H](C)CC[C@]2(C(=O)O)CC[C@]3(C)C(=CC[C@@H]4[C@@]5(C)C[C@@H](O)[C@@H](O)[C@@](C)(CO)[C@@H]5CC[C@]43C)[C@H]12` registered an inhibition at 100 µM in assay [1] of 20.6%.
Take `C[C@H]1[C@H](C)CC[C@]2(C(=O)O)CC[C@]3(C)C(=CC[C@@H]4[C@@]5(C)CC[C@H](O)C(C)(C)[C@@H]5CC[C@]43C)[C@H]12` [URSOLIC ACID]: the Activity entry in [2] was “Dose-dependent effect”; in assay [3] it was 2.9%; in assay [4] it was 56.4%; in assay [5], 17%; in [6], 18.9%; in [7] it was “tde”. The Activity entry is “Dose-dependent effect” in assay [8]; 39.7% in assay [9]; 11.9% in [10]; 9.6% in assay [11]; 16.7% in [12]. Moreover, testing at 100 µM in assay [1] gave an inhibition of 14.8%.
